OX1R antag-1 = antagonists of human orexin 1 receptor (OX1R). OX1R-expressing cells, FRET antagonist read-out. actives 1.8% (n = 330,000). inhibition, % at 6.6 µM; in the data active = inhibition mostly above about 38%, no sharp cut-off; inactive = mostly below about 40%;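 also: 0% = agonist challenge alone and 100% = reference antagonist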
GPR7 antagonist = GPR7 receptor antagonists, primary screen, cell-based, fluorescence, single concentration; AID 1861, 2009; Neuropeptides B/W receptor type 1 (Homo sapiens), P48145; inhibition, % at 4.4 µM; GPR7-expressing cells, fluorescence antagonist assay; actives 1.1% (n = 290,000); in the data active = inhibition above about 16%, passing the limit was not always enough;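 also: cells stimulated with the agonist NPW; 0% = agonist with vehicle and 100% = vehicle without agonist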
Target sequence (P48145 whole entry, looked up): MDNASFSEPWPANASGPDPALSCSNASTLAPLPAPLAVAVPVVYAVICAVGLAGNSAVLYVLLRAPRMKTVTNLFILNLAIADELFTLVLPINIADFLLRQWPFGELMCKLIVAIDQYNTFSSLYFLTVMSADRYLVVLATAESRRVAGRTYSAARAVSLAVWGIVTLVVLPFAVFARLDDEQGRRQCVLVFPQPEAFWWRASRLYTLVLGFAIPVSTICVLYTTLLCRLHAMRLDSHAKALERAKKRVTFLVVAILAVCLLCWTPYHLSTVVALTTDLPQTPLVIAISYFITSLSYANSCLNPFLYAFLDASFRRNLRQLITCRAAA
TAAR1 antag = human TAAR1 antagonists, primary screen, Fluo-8 calcium fluorescence, CHO RD-HGA16 cells; antagonist; inhibition, % at 3 µM; actives 1.5% (n = 360,000); AID 624466, 2012;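 active = inhibition above a per-plate cutoff, the mean inhibition of test compounds on that plate plus 3 SD, cut at about 49% in these data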;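 also: 0% = DMSO plus EC80 beta-PEA response and 100% = DMSO alone without agonist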
Target sequence (Q96RJ0 whole entry, looked up): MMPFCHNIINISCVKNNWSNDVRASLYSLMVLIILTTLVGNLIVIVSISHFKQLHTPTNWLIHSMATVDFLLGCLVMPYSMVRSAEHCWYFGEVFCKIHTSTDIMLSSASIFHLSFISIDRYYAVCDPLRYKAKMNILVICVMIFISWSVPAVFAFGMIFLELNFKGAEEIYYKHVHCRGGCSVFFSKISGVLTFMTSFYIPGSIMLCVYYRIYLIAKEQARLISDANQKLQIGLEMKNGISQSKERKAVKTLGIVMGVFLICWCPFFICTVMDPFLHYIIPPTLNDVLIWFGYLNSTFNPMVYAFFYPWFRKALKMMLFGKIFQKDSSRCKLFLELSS
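Material: CHO RD-HGA16 cells bearing hTAAR1; compound dosing: one-point dosing, 3 µM nominal final; schedule: dye loading 75 min at 37 °C, then 30 min room temperature; measured by: calcium fluorescence with Fluo-8; control set: vehicle and agonist controls; replication: n of 1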
TAAR1 ag = human TAAR1 agonists, primary screen, Fluo-8 calcium fluorescence, CHO RD-HGA16 cells | Trace amine-associated receptor 1 (Homo sapiens), Q96RJ0 | vehicle wells 0%, saturating PEA agonist 100% | activation, % at 3 µM | actives 0.99% (n = 360,000);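 active = activation above the mean activation of all test compounds in the run plus 3 SD, cut at about 38% in these data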
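Test system: RD-HGA16 (CHO) cells co-expressing Gα16 and hTAAR1 | Doses: Single dose, 3 µM | Schedule: 17-24 h seeding, 75 min 37 °C dye, 30 min RT | Evaluation: % activation from peak over basal fluorescence ratio, DMSO-to-PEA scaled | Technique: Kinetic Fluo-8 calcium fluorescence | Benchmarks: Low control DMSO, high control PEA (EC100)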
CHO parental Ca = ATP-evoked calcium signal inhibitors, parental CHO, primary screen, counter-screen for OX1R antagonist project, cell-based, fluorescence, Fluo-8 calcium dye; inhibition, % at 5.6 µM; AID 463079, 2010; parental CHO-K1, ATP-induced calcium, Fluo-8 fluorescence; actives 0.63% (n = 330,000);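 active = inhibition above that plate's mean sample inhibition plus 3 SD, cut at about 26% in these data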;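 also: 0% = ATP-challenged DMSO wells and 100% = DMSO wells without ATP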
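Assay system – parental CHO cells · Reagent – ATP stimulus · Detection – intracellular calcium via Fluo-8 no-wash fluorescent dye · Evaluation – percent inhibition of ATP-evoked calcium rise, normalized to controls · Controls – ATP wells versus no-ATP DMSO wells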
OX1R antag-2 = OX1R (HCRTR1) antagonists, primary screen, fluorescence, CHO/OX1R cells, Fluo-8 calcium, orexin A; Fluo-8 calcium fluorescence; AID 434989, 2010; inhibition, % at 5 µM; Orexin/Hypocretin receptor type 1 (Homo sapiens), O43613; actives 0.43% (n = 330,000);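 active = inhibition above its plate's threshold, mean inhibition of all tested compounds on the plate plus 3 SD, cut at about 37% in these data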;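 also: 0% = orexin A challenge wells and 100% = SB-334867-A antagonist wells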
Numbers without * were called inactive; · = not tested or not shown. An excerpt weighted towards active compounds, which were near 4.5% of everything screened.

SMILES	OX1R antag-1	GPR7 antagonist	TAAR1 antag	TAAR1 ag	CHO parental Ca	OX1R antag-2
COc1ccc(N2CCN(c3ccc(C(N)=O)cc3[N+](=O)[O-])CC2)cc1	45	-3	16	4	5	-12
CC(NC(=O)Cn1ncc(Cl)c(Cl)c1=O)C12CC3CC(CC(C3)C1)C2 (centres undefined)	21	23*	·	·	11	26
CN(C(=O)CN1CCN(c2cnn(-c3ccccc3)c(=O)c2Cl)CC1)C1CCS(=O)(=O)C1 (centres undefined)	12	·	-17	3	-12	-14
COC(=O)c1ccc(NC(=O)c2cc(-c3ccccn3)nc3ccccc23)cc1	0	-4	-23	1	0	-12
COc1ccccc1CC(=O)Nc1ccc([N+](=O)[O-])cc1O	33	29*	8	14	1	15
COc1ccc(CN(C)C(=S)Nc2ccc(Cl)cc2)cc1	29	-4	17	7	-13	-12
CCCc1cc(=O)[nH]c(SCc2nc3ccccc3o2)n1	3	4	-7	-4	-16	-2
O=C(N/N=C/c1cn(-c2cccs2)nc1-c1ccccc1)c1ccc(O)cc1	65*	-9	26	0	-24	8
C[C@H]1CN([C@@H](C)CO)C(=O)c2cc(-c3cccc(C(=O)N(C)C)c3)cnc2O[C@H]1CN(C)C(=O)Cc1ccccn1	·	·	-6	4	·	·
Cc1nc2ccc(NC(=O)c3ccc(C)c(S(=O)(=O)N4CCOCC4)c3)cc2s1	5	·	25	9	-45	-21
CCC(=O)Nc1ccc2c(c1)C(=O)c1ccccc1C2=O	37*	3	4	2	-6	-11
CCCCN1C(=O)/C(=C/C=C2/CC(C)(C)CN2C)SC1=S	29	5	17	26	47*	46*
O=C(/C=C/c1cccc(O)c1)c1cccnc1	19	-12	4	7	-13	-31
O=[N+]([O-])c1ccc(N=NN(CCO)CCO)cc1	47*	-7	4	3	-1	1
O=C1c2ccccc2C(=O)N1C1C(=O)N2CCSC12C(=O)OCc1ccccc1 (centres undefined)	·	·	-16	5	·	·
Cc1ccc(-n2nnnc2-c2cnc(-c3cccnc3)nc2C(F)(F)F)cc1	40	-1	27	13	-11	-20
CCN(c1ccccc1)S(=O)(=O)c1ccc(Cl)c(NC(=O)CNCc2ccccc2OC)c1	17	·	55*	5	-21	4
Nc1c(Cl)ncnc1N/N=C/c1cccc(O)c1	72*	-12	0	12	-10	-15
CCOC(=O)c1cc2c(=O)n3ccccc3nc2n(CCCOC)c1=NC(=O)c1cccnc1	47	1	·	·	0	-2
COc1cccc(NC(=O)c2cc(-c3ccc(OC)cc3OC)nc3ccccc23)c1	7	·	53*	10	-6	-19
COc1ccc(/C=C2/SC(=S)N(CCCC(=O)Nc3ccc(O)cc3)C2=O)cc1OC	54*	-25	-26	-2	-1	-11
COCCC(=O)N1CCC(Oc2ccc(C(=O)NCCSC)cc2)CC1	14	5	-10	3	-23	-42
Cc1ccc(S(=O)(=O)N(C)CC(=O)Nc2ccccc2)cc1	14	8	-7	11	-6	-15
CCc1ccc([C@@H]2CC=C(C(=O)O)[C@H](c3ccccc3F)N2S(=O)(=O)c2ccc(C)cc2)cc1	60*	·	12	0	-19	-7
Cn1c(SCC2CCCO2)nnc1-c1cccc([N+](=O)[O-])c1 (centres undefined)	50*	-6	21	12	-1	-16
SMILES	OX1R antag-1	GPR7 antagonist	TAAR1 antag	TAAR1 ag	CHO parental Ca	OX1R antag-2
COc1ccccc1NC(=O)Cn1c(C)cc(=O)c2cccc(OC)c21	18	-14	35	14	-5	-3
CSc1nc2ccc(NC(=O)CSc3nnc(N)s3)cc2s1	14	1	-5	8	-5	-9
COc1ccc(NC(=O)c2cc(-c3ccccn3)nc3ccccc23)c(OC)c1	7	·	54*	14	-21	-16
COc1ccccc1NC(=O)Nc1nc(CC(=O)NCc2ccc(F)cc2)cs1	25	·	52*	14	-8	-25
C[C@@H](NC(=O)c1[nH]cnc1C(=O)Nc1nccs1)c1ccccc1	5	·	6	5	-8	-18
COC(=O)c1cc(NC(=O)CN(c2ccc(OC)cc2)S(=O)(=O)c2ccc(F)cc2)ccc1Cl	·	-15	53*	7	·	·
COc1ccc(S(=O)(=O)NC(C)c2ccc3c(c2)OCCO3)cc1 (centres undefined)	·	·	7	0	·	·
CSc1ccc2c(c1)C(N1CCN(C)CC1)Cc1ccc(F)cc1S2 (centres undefined)	6	·	0	11	2	-8
O=C(O)[C@H](Cc1ccccc1)NC(=O)N1CCN(c2cccc(C(F)(F)F)c2)CC1	-1	-10	-1	4	-8	-7
Cc1ccc(-c2cc(C(=O)N/N=C/c3ccccc3)n[nH]2)o1	20	-3	1	2	-8	-17
O=C(N/N=C/c1cc([N+](=O)[O-])ccc1Cl)c1cnccn1	71*	7	-17	1	-11	-15
O=C1N=C(N2CCCCC2)S/C1=C\c1ccncc1	45*	-15	10	0	-2	-1
CCCc1nnc(NC(=O)Cn2c(=O)sc3ccccc32)s1	5	17	0	46*	-10	-7
O=C(NCC(c1cccs1)N1CCOCC1)c1cc2ccccc2oc1=O (centres undefined)	26*	·	5	3	-22	3
CC(=O)Nc1cccc(-c2csc(Nc3cc(C)ccn3)n2)c1	24	11	5	2	-23	-18
COc1ccccc1OCC(=O)Nc1ccc(CSc2ccccc2)cc1C	21	8	23	-1	30*	-15
C#CCNC(=O)C[C@H]1C[C@@]2(C(=O)OC)C(=C[C@H](C(C)(C)C)O[C@@H]2C)N(CCC2=CCCCC2)C1=O	·	·	-23	-2	·	·
N=c1c(C(=O)NC2CCCC2)cc2c(=O)n3ccccc3nc2n1CCCN1CCOCC1	45*	-2	-3	-1	-1	-14
CCOC(OCC)c1cn(Cc2ccc3c(c2)C(=O)c2ccccc2C3=O)nn1	76*	-5	1	0	-9	-15
COC(CNC(=O)C1CCN(S(=O)(=O)c2cccc3nsnc23)CC1)OC	36	-8	-19	3	1	-8
